Test results taken from ChEMBL document CHEMBL1136049, “Synthesis of syn- and anti-1-amino-3-[18F]fluoromethyl-cyclobutane-1-carboxylic acid (FMACBC), potential PET ligands for tumor detection” (J Med Chem, 2002).

Columns and labels:
[1] = species on record: Rattus norvegicus; test: Radioactivity distribution in heart of tumor-bearing fischer rat after injection of syn-[18F]-FMACBC after 120 min; assay type: ADME, organism-based; conditions: in vivo, 2 h
Outline: (§1)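 Male Fischer 344 rats carrying intracranial rat 9L gliosarcoma, made by stereotaxic injection of 4 × 10^4 cells 17–19 days before. Awake restrained rats received ~35 μCi of 18F tracer in 0.3 mL sterile water IV by tail vein and were killed at 5, 60 or 120 min, n = 3–5. Tissues were weighed, gamma-counted, decay-corrected and expressed as % injected dose per gram.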

[2] = species on record: Rattus norvegicus; test: Radioactivity distribution in heart of normal fischer rat after injection of syn-[18F]-FMACBC after 5 min.; assay type: ADME, organism-based; conditions: in vivo
Outline: (§2)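 Male Fischer 344 rats (200–250 g), normal, fed ad libitum, given ~85 μCi of 18F tracer in 0.3 mL sterile water IV through a tail vein catheter. Anesthesia was ketamine:xylazine IM. Groups of four were killed at 5, 30, 60 and 120 min. Tissues were weighed and gamma-counted against dose standards, decay-corrected, and expressed as mean % injected dose per gram.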

[3] = species on record: Rattus norvegicus; test: Radioactivity distribution in spleen of normal fischer rat after injection of anti-[18F]FMACBC after 30 min.; assay type: ADME, organism-based; conditions: in vivo, 0.5 h
Outline: (§3)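 Normal male Fischer 344 rats (200–250 g) were anesthetised with ketamine:xylazine i.m. and given about 85 μCi tracer in 0.3 mL sterile water via a tail vein catheter. Groups of four were killed at 5, 30, 60 and 120 min. Selected tissues were weighed and gamma counted with dose standards, decay-corrected, and expressed as mean %ID/g.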

[4] = species on record: Rattus norvegicus; test: Radioactivity distribution in muscle of normal fischer rat after injection of syn-[18F]-FMACBC after 5 min.; assay type: ADME, organism-based, Muscle tissue; conditions: in vivo; outline: as §3
[5] = species on record: Rattus norvegicus; test: Radioactivity distribution in blood of normal fischer rat after injection of syn-[18F]-FMACBC after 30 min.; assay type: ADME, organism-based; conditions: in vivo, 0.5 h; outline: as §2
[6] = species on record: Rattus norvegicus; test: Radioactivity distribution in heart of normal fischer rat after injection of anti-[18F]FMACBC after 30 min.; assay type: ADME, organism-based; conditions: in vivo, 0.5 h; outline: as §2
[7] = species on record: Rattus norvegicus; test: Radioactivity distribution in bone of tumor-bearing fischer rat after injection of syn-[18F]-FMACBC after 5 min; assay type: ADME, organism-based, Bone element; conditions: in vivo; outline: as §1
[8] = species on record: Rattus norvegicus; test: Radioactivity distribution in blood of tumor-bearing fischer rat after injection of anti-[18F]FMACBC after 5 min; assay type: ADME, organism-based; conditions: in vivo; outline: as §1
[9] = species on record: Rattus norvegicus; test: Radioactivity distribution in brain of normal fischer rat after injection of syn-[18F]-FMACBC after 5 min.; assay type: ADME, organism-based; conditions: in vivo; outline: as §2
[10] = species on record: Rattus norvegicus; test: Radioactivity distribution in muscle of normal fischer rat after injection of syn-[18F]-FMACBC after 60 min.; assay type: ADME, organism-based, Muscle tissue; conditions: in vivo, 1 h; outline: as §3
[11] = species on record: Rattus norvegicus; test: Radioactivity distribution in muscle of tumor-bearing fischer rat after injection of anti-[18F]FMACBC after 5 min; assay type: ADME, organism-based, Muscle tissue; conditions: in vivo
Outline: (§4)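 Male Fischer 344 rats with intracranial 9L gliosarcoma (4 × 10^4 cells stereotaxically implanted; used 17–19 days after implantation). About 35 μCi tracer in 0.3 mL sterile water was given by tail vein to awake, restrained rats. Rats were killed at 5, 60 or 120 min. Tissues, tumor and contralateral brain were weighed and gamma counted, decay-corrected, and expressed as %ID/g; n = 3–5 per time point.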

[12] = species on record: Rattus norvegicus; test: Radioactivity distribution in blood of normal fischer rat after injection of anti-[18F]FMACBC after 120 min.; assay type: ADME, organism-based; conditions: in vivo, 2 h; outline: as §2
[13] = species on record: Rattus norvegicus; test: Radioactivity distribution in pancreas of normal fischer rat after injection of anti-[18F]FMACBC after 60 min.; assay type: ADME, organism-based; conditions: in vivo, 1 h; outline: as §3
[14] = species on record: Rattus norvegicus; test: Radioactivity distribution in heart of tumor-bearing fischer rat after injection of anti-[18F]FMACBC after 60 min; assay type: ADME, organism-based; conditions: in vivo, 1 h; outline: as §1
[15] = species on record: Rattus norvegicus; test: Radioactivity distribution in pancreas of normal fischer rat after injection of syn-[18F]-FMACBC after 60 min.; assay type: ADME, organism-based; conditions: in vivo, 1 h; outline: as §3
[16] = species on record: Rattus norvegicus; test: Radioactivity distribution in pancreas of normal fischer rat after injection of syn-[18F]-FMACBC after 120 min.; assay type: ADME, organism-based; conditions: in vivo, 2 h; outline: as §3
[17] = species on record: Rattus norvegicus; test: Radioactivity distribution in spleen of normal fischer rat after injection of anti-[18F]FMACBC after 60 min.; assay type: ADME, organism-based; conditions: in vivo, 1 h; outline: as §3
[18] = species on record: Rattus norvegicus; test: Radioactivity distribution in kidney of tumor-bearing fischer rat after injection of anti-[18F]FMACBC after 120 min; assay type: ADME, organism-based; conditions: in vivo, 2 h; outline: as §1
[19] = species on record: Rattus norvegicus; test: Radioactivity distribution in liver of normal fischer rat after injection of anti-[18F]FMACBC after 5 min.; assay type: ADME, organism-based; conditions: in vivo; outline: as §2
[20] = species on record: Rattus norvegicus; test: Radioactivity distribution in tumor of tumor-bearing fischer rat after injection of syn-[18F]-FMACBC after 5 min; assay type: ADME, organism-based; conditions: in vivo; outline: as §4
[21] = species on record: Rattus norvegicus; test: Radioactivity distribution in tumor of tumor-bearing fischer rat after injection of anti-[18F]FMACBC after 5 min; assay type: ADME, organism-based; conditions: in vivo; outline: as §4
[22] = species on record: Rattus norvegicus; test: Radioactivity distribution in lungs of normal fischer rat after injection of syn-[18F]-FMACBC after 5 min.; assay type: ADME, organism-based, Lung; conditions: in vivo; outline: as §3
[23] = species on record: Rattus norvegicus; test: Radioactivity distribution in kidney of tumor-bearing fischer rat after injection of syn-[18F]-FMACBC after 5 min; assay type: ADME, organism-based; conditions: in vivo; outline: as §1
[24] = species on record: Rattus norvegicus; test: Radioactivity distribution in brain of tumor-bearing fischer rat after injection of anti-[18F]FMACBC after 5 min; assay type: ADME, organism-based; conditions: in vivo; outline: as §1
[25] = species on record: Rattus norvegicus; test: Radioactivity distribution in bone of tumor-bearing fischer rat after injection of anti-[18F]FMACBC after 120 min; assay type: ADME, organism-based, Bone element; conditions: in vivo, 2 h; outline: as §1
[26] = species on record: Rattus norvegicus; test: Radioactivity distribution in lung of tumor-bearing fischer rat after injection of syn-[18F]-FMACBC after 60 min; assay type: ADME, organism-based; conditions: in vivo, 1 h; outline: as §4
[27] = species on record: Rattus norvegicus; test: Radioactivity distribution in lung of tumor-bearing fischer rat after injection of syn-[18F]-FMACBC after 120 min; assay type: ADME, organism-based; conditions: in vivo, 2 h; outline: as §4
[28] = species on record: Rattus norvegicus; test: Radioactivity distribution in heart of normal fischer rat after injection of syn-[18F]-FMACBC after 60 min.; assay type: ADME, organism-based; conditions: in vivo, 1 h; outline: as §2
[29] = species on record: Rattus norvegicus; test: Radioactivity distribution in heart of tumor-bearing fischer rat after injection of anti-[18F]FMACBC after 5 min; assay type: ADME, organism-based; conditions: in vivo; outline: as §1
[30] = species on record: Rattus norvegicus; test: Radioactivity distribution in testis of normal fischer rat after injection of anti-[18F]FMACBC after 5 min.; assay type: ADME, organism-based; conditions: in vivo; outline: as §3
[31] = species on record: Rattus norvegicus; test: Radioactivity distribution in liver of tumor-bearing fischer rat after injection of anti-[18F]FMACBC after 5 min; assay type: ADME, organism-based; conditions: in vivo; outline: as §4
[32] = species on record: Rattus norvegicus; test: Radioactivity distribution in bone of normal fischer rat after injection of syn-[18F]-FMACBC after 5 min.; assay type: ADME, organism-based, Bone element; conditions: in vivo; outline: as §2
[33] = species on record: Rattus norvegicus; test: Radioactivity distribution in kidney of tumor-bearing fischer rat after injection of anti-[18F]FMACBC after 5 min; assay type: ADME, organism-based; conditions: in vivo; outline: as §1
[34] = species on record: Rattus norvegicus; test: Radioactivity distribution in muscle of normal fischer rat after injection of anti-[18F]FMACBC after 60 min.; assay type: ADME, organism-based, Muscle tissue; conditions: in vivo, 1 h; outline: as §3
[35] = species on record: Rattus norvegicus; test: Radioactivity distribution in bone of normal fischer rat after injection of syn-[18F]-FMACBC after 30 min.; assay type: ADME, organism-based, Bone element; conditions: in vivo, 0.5 h; outline: as §2
[36] = species on record: Rattus norvegicus; test: Radioactivity distribution in pancreas of tumor-bearing fischer rat after injection of syn-[18F]-FMACBC after 60 min; assay type: ADME, organism-based; conditions: in vivo, 1 h; outline: as §4
[37] = species on record: Rattus norvegicus; test: Radioactivity distribution in muscle of tumor-bearing fischer rat after injection of syn-[18F]-FMACBC after 60 min; assay type: ADME, organism-based, Muscle tissue; conditions: in vivo, 1 h; outline: as §4
[38] = species on record: Rattus norvegicus; test: Radioactivity distribution in bone of normal fischer rat after injection of anti-[18F]FMACBC after 5 min.; assay type: ADME, organism-based, Bone element; conditions: in vivo; outline: as §2
[39] = species on record: Rattus norvegicus; test: Radioactivity distribution in bone of tumor-bearing fischer rat after injection of syn-[18F]-FMACBC after 60 min; assay type: ADME, organism-based, Bone element; conditions: in vivo, 1 h; outline: as §1
[40] = species on record: Rattus norvegicus; test: Radioactivity distribution in testis of normal fischer rat after injection of syn-[18F]-FMACBC after 30 min.; assay type: ADME, organism-based; conditions: in vivo, 0.5 h; outline: as §3
[41] = species on record: Rattus norvegicus; test: Radioactivity distribution in brain of tumor-bearing fischer rat after injection of syn-[18F]-FMACBC after 60 min; assay type: ADME, organism-based; conditions: in vivo, 1 h; outline: as §1

SMILES: N[C@]1(C(=O)O)C[C@@H](CF)C1
- ID/g [1]: 0.33%
- ID/g [2]: 0.63%
- ID/g [3]: 0.63%
- ID/g [4]: 0.46%
- ID/g [5]: 0.33%
- ID/g [6]: 0.68%
- ID/g [7]: 0.26%
- ID/g [8]: 0.51%
- ID/g [9]: 0.26%
- ID/g [10]: 0.61%
- ID/g [11]: 0.57%
- ID/g [12]: 0.31%
- ID/g [13]: 3.83%
- ID/g [14]: 0.63%
- ID/g [15]: 3.13%
- ID/g [16]: 3.88%
- ID/g [17]: 0.48%
- ID/g [18]: 0.79%
- ID/g [19]: 0.81%
- ID/g [20]: 1.16%
- ID/g [21]: 1.28%
- ID/g [22]: 0.75%
- ID/g [23]: 0.59%
- ID/g [24]: 0.17%
- ID/g [25]: 0.19%
- ID/g [26]: 0.31%
- ID/g [27]: 0.26%
- ID/g [28]: 0.64%
- ID/g [29]: 0.58%
- ID/g [30]: 0.24%
- ID/g [31]: 0.87%
- ID/g [32]: 0.7%
- ID/g [33]: 0.96%
- ID/g [34]: 0.61%
- ID/g [35]: 0.32%
- ID/g [36]: 2.08%
- ID/g [37]: 0.54%
- ID/g [38]: 0.52%
- ID/g [39]: 0.12%
- ID/g [40]: 0.29%
- ID/g [41]: 0.23%
